Measurements as given in ChEMBL document CHEMBL1141015, “Discovery of diacylphloroglucinols as a new class of GPR40 (FFAR1) agonists” (Bioorg Med Chem Lett, 2008).
pEC50: −log10 of the molar value. Calls of active or inactive are those of the source. No cut-off for these calls is given here.

Key:
[1] = molecular target: T1, Free fatty acid receptor 1 (Homo sapiens, UniProt O14842); assay: Agonist activity at GPR40 expressed in CHO cells by FLIPR assay; assay type: functional, cell-based
Procedure, shortened: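 CHO-K1 cells stably transfected with hGPR40 (pCDN vector), seeded and grown 48 h, loaded 1 h with Fluo-4AM in 10 mM Hepes/Ca²⁺/2.5 mM probenecid HBSS pH 7.5, washed thrice, held at 37 °C. FlexStation calcium flux read as fold over control. EC50 from dose–response curves; efficacy as % of maximal linoleic acid response. Mock-transfected CHO-K1 run in parallel.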

[2] = molecular target: T1, Free fatty acid receptor 1; assay: Agonist activity at GPR40; assay type: functional
[3] = molecular target: T1, Free fatty acid receptor 1; assay: Agonist activity at human GPR40 expressed in CHOK1 cells assessed as effect on calcium flux at 10 uM by fluorescence assay; assay type: functional, cell-based; settings: CHO-K1
Procedure, shortened: (§1)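 CHO K1 cells stably transfected with hGPR40 (vector pCDN), seeded 10,000 cells/well on poly-D-lysine plates, 48 h culture; loaded 1 h with 2.5 µM Fluo-4AM in 10 mM Hepes, 2.5 mM probenecid, HBSS pH 7.5, washed thrice, 37 °C; Ca²⁺ flux read on FlexStation as fold over control; mock-transfected CHO K1 cells run in parallel for specificity.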

[4] = molecular target: T1, Free fatty acid receptor 1; assay: Agonist activity at human GPR40 expressed in CHOK1 cells assessed as fold increase in calcium flux at 10 uM by fluorescence assay relative to control; assay type: functional, cell-based; settings: CHO-K1; procedure, shortened: as §1
[5] = molecular target: T1, Free fatty acid receptor 1; assay: Agonist activity at human GPR40 expressed in CHOK1 cells by fluorescence assay; assay type: functional, cell-based, CHO-K1; procedure, shortened: as §1
[6] = test system: HIT-T15; assay: Induction of insulin secretion in Syrian golden hamster HIT-T15 cells at 10 uM; assay type: functional, cell-based; settings: Mesocricetus auratus
Procedure, shortened: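 HIT-T15 hamster pancreatic cells treated with 10 µM compound; insulin secretion measured, with linoleic acid as reference.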

[7] = molecular target: T1, Free fatty acid receptor 1; assay: Agonist activity at human GPR40 expressed in CHOK1 cells assessed as maximal response at 10 uM by fluorescence assay relative to linoleic acid; assay type: functional, cell-based; settings: CHO-K1; procedure, shortened: as §1
[8] = molecular target: T1, Free fatty acid receptor 1; assay: Activity at human GPR40 expressed in CHOK1 cells assessed as inhibition of linoleic acid-induced calcium flux by fluorescence assay; assay type: functional, cell-based; settings: CHO-K1
[9] = molecular target: T1, Free fatty acid receptor 1; assay: Agonist activity at GPR40 at 100 uM; assay type: functional
[10] = molecular target: T1, Free fatty acid receptor 1; assay: Activation at GPR40 expressed in HEK293 cells at 100 uM by calcium mobilization-based FLIPR assay; assay type: functional, cell-based
[11] = molecular target: Free fatty acid receptor 1 (Mus musculus, UniProt Q76JU9); assay: Agonist activity at mouse GPR40 expressed in HEK293 cells; assay type: functional, cell-based
Chain of Free fatty acid receptor 1 (Mus musculus, UniProt Q76JU9) (Q76JU9 whole entry): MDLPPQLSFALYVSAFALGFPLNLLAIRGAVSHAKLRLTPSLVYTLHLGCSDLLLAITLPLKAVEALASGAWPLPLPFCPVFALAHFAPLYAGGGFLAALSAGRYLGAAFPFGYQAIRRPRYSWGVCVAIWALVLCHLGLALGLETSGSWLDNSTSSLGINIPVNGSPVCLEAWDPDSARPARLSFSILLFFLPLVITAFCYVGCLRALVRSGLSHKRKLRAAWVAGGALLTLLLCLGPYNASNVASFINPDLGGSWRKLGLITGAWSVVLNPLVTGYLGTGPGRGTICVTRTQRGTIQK

T1 sequence (O14842 whole entry): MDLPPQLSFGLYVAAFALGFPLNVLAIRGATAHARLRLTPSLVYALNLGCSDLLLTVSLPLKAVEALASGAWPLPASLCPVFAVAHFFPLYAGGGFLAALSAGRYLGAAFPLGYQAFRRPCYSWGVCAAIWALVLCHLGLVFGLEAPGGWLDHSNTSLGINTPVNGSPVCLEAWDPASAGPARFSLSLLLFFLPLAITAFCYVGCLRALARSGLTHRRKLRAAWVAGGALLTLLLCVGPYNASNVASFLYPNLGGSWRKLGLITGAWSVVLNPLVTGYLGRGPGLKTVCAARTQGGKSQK

SMILES: O=C(O)[C@H]1[C@@H]2Oc3cc(Oc4ccc(C(F)(F)F)cc4Cl)ccc3[C@@H]21
- pEC50 [1]: 10.00

SMILES: CC#CC(CC(=O)O)c1ccc(OC2CCc3cc(-c4cccs4)ccc32)cc1 (stereo unspecified)
- pEC50 [2]: 8.00

SMILES: CC(C)CC(=O)c1c(O)cc(O)c(C(=O)CC(C)C)c1O
- Activity [3]: Active
- fold change (FC) [4]: 1.89
- pEC50 [5]: 5.22
- Activity [6]: Active
- Activity [7]: 102%

SMILES: CC(C)C(=O)c1c(O)cc(O)c(C(=O)C(C)C)c1O
- Activity [3]: Active
- fold change (FC) [4]: 2.31
- pEC50 [5]: 5.10
- Activity [6]: Active
- Activity [7]: 88.7%

SMILES: O=C(/C=C/C(=O)c1c(O)cc(O)cc1O)c1c(O)cc(O)cc1O
- Activity [3]: inactive
- fold change (FC) [4]: 1.01
- Activity [8]: inactive

SMILES: CC(C)CC(=O)c1c(O)c(Cc2c(O)c(C(=O)CC(C)C)c(O)c(C(=O)CC(C)C)c2O)c(O)c(C(=O)CC(C)C)c1O
- Activity [3]: inactive
- fold change (FC) [4]: 1.11
- Activity [8]: inactive

SMILES: Cc1cc(OCC2(C)COC2)cc(C)c1-c1cccc(COc2ccc(C3CC3C(=O)O)cc2)c1 (stereo unspecified)
- Activity [9]: 119%

SMILES: O=C(O)CCc1ccc2oc(Nc3cccc(Cl)c3Cl)nc2c1
- Activity [10]: 111%

SMILES: CCCCOc1ccc(C)cc1-c1ccc(COc2ccc3c(c2)CCC[C@H]3CC(=O)O)cc1
- pEC50 [1]: > 7.00

SMILES: CCCCCCCC(=O)c1c(O)cc(O)c(C(=O)CCCCCCC)c1O
- Activity [3]: inactive
- fold change (FC) [4]: 1.21
- Activity [8]: inactive

SMILES: Cc1cccc(C)c1-c1cccc(COc2ccc(Cn3oc(=O)[nH]c3=O)cc2)c1
- pEC50 [2]: 6.59

SMILES: O=C(O)CCCC(=O)c1c(O)cc(O)cc1O
- Activity [3]: inactive
- fold change (FC) [4]: 1
- Activity [8]: inactive

SMILES: CCCCc1c(O)c(C(=O)CC(C)C)c(O)c(C(=O)CC(C)C)c1O
- Activity [3]: Active
- fold change (FC) [4]: 2.12
- pEC50 [5]: 6.01
- Activity [7]: 84.5%

SMILES: O=C(CCl)c1c(O)cc(O)c(C(=O)CCl)c1O
- Activity [3]: inactive
- fold change (FC) [4]: 1.21
- Activity [8]: inactive

SMILES: CCCCOc1cc(OCCCC)c(C(=O)CC(C)C)c(O)c1C(=O)CC(C)C
- Activity [3]: inactive
- fold change (FC) [4]: 1.35
- Activity [8]: inactive

SMILES: CCCCCCCCCCCC(=O)c1c(O)cc(O)c(C(=O)CCCCCCCCCCC)c1O [DIDODECANOYLPHLOROGLUCINOL]
- Activity [3]: Active
- fold change (FC) [4]: 2.33
- pEC50 [5]: 7.15
- Activity [6]: Active
- Activity [7]: 100%

SMILES: CCCCCCCCCCCCCCCC(=O)c1c(O)cc(O)c(C(=O)CCCCCCCCCCCCCCC)c1O
- Activity [3]: inactive
- fold change (FC) [4]: 1.02
- Activity [8]: inactive

SMILES: CCCCOc1cc(O)c(C(=O)CC(C)C)c(O)c1C(=O)CC(C)C
- Activity [3]: inactive
- fold change (FC) [4]: 1.02
- Activity [8]: inactive

SMILES: CCCCC/C=C\C/C=C\CCCCCCCC(=O)O [LINOLEIC ACID]
- Activity [3]: Active
- fold change (FC) [4]: 2.55
- pEC50 [5]: 6.27
- pEC50 [2]: 6.27

SMILES: CC(C)CC(=O)c1c(O)cc(OCCO)c(C(=O)CC(C)C)c1O
- Activity [3]: inactive
- fold change (FC) [4]: 1.02
- Activity [8]: inactive

SMILES: O=C(O)CCc1ccc(OCc2ccc(CC(CCc3ccccn3)c3nc(-c4ccccc4)cs3)cc2)cc1 (stereo unspecified)
- pEC50 [2]: 7.72

SMILES: CCCCCCCCC1SC(=O)NC1=O (stereo unspecified)
- pEC50 [11]: 5.10

SMILES: CC(C)CC(=O)c1c(O)cc(O)c(C(=O)CCCC(=O)O)c1O
- Activity [3]: inactive
- fold change (FC) [4]: 1
- Activity [8]: inactive

SMILES: O=C(O)CCCCCCCNc1ncc(-c2ccccc2)c(-c2ccccc2)n1
- Activity [10]: 104%

SMILES: CCCCOc1cc(O)c(C(=O)CC(C)C)c(OCCCC)c1C(=O)CC(C)C
- Activity [3]: inactive
- fold change (FC) [4]: 1.46
- Activity [8]: inactive

SMILES: CCCCCCCCCCCCCCCCCC(=O)c1c(O)cc(O)c(C(=O)CCCCCCCCCCCCCCCCC)c1O
- Activity [3]: inactive
- fold change (FC) [4]: 1.19
- Activity [8]: inactive

SMILES: CC(C)CC(=O)c1c(O)cc(O)cc1O
- Activity [3]: inactive
- fold change (FC) [4]: 1.12
- Activity [8]: inactive
